System: RAW264.7
Test: Antiinflammatory activity against mouse RAW264.7 cells assessed as inhibition of LPS-induced nitrite accumulation after 24 hrs by Griess reagent method
Format: functional, cell-based
Settings: RAW264.7, 24 h
Summary of the method: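 RAW 264.7 mouse macrophages in RPMI 1640 with 10% heat-inactivated FBS, penicillin/streptomycin, seeded at 1×10^5 cells/well, adhered 2 h at 37 °C, 5% CO₂. LPS 1 μg/mL for 24 h with or without compounds in DMSO (0.2% v/v final). Nitrite in supernatant read with Griess reagent against sodium nitrite standards (0–100 μM). Inhibition is relative to LPS-only and untreated wells. MTT viability check run in parallel. Triplicate, mean ± SD of three experiments.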

Compound	IC50 [µM]
C[C@H]1[C@H](C)C(=O)C[C@]2(C)C[C@H](O)[C@]3(C)C(=CC(=O)[C@@H]4[C@@]5(C)C[C@H](O[C@@H]6O[C@H](CO)[C@@H](O)[C@H](O)[C@H]6O)[C@H](O)C(C)(C)[C@@H]5CC[C@]43C)[C@H]12	> 20
C[C@H]1[C@H](C)C(=O)C[C@]2(C)C[C@H](O)[C@]3(C)C(=CC(=O)[C@@H]4[C@@]5(C)CC[C@H](O)[C@](C)(CO[C@@H]6O[C@H](CO)[C@@H](O)[C@H](O)[C@H]6O)[C@@H]5CC[C@]43C)[C@H]12	> 20
CC1(C)C[C@H]2C3=CC(=O)[C@@H]4[C@@]5(C)CC[C@H](O)[C@](C)(CO[C@@H]6O[C@H](CO)[C@@H](O)[C@H](O)[C@H]6O)[C@@H]5CC[C@@]4(C)[C@]3(C)[C@@H](O)C[C@@]2(C)CC1=O	> 20
COc1cc(/C=C/C(=O)OC[C@@]2(O)CO[C@@H](O[C@H]3[C@H](Oc4cc(O)c5c(=O)cc(-c6ccc(O)cc6)oc5c4)O[C@H](CO)[C@@H](O)[C@@H]3O)[C@@H]2O)ccc1O	> 20
COc1cc(/C=C/C(=O)OC[C@@]2(O)CO[C@@H](O[C@H]3[C@H](Oc4cc(O)c5c(=O)cc(-c6ccc(O)c(OC)c6)oc5c4)O[C@H](CO)[C@@H](O)[C@@H]3O)[C@@H]2O)ccc1O	> 20
COc1cc(/C=C/C(=O)OC[C@@]2(O)CO[C@@H](O[C@H]3[C@H](Oc4cc(O)c5c(=O)cc(-c6ccc(O)c(O)c6)oc5c4)O[C@H](CO)[C@@H](O)[C@@H]3O)[C@@H]2O)ccc1O	> 20
O=C1C[C@@H](c2ccc(O)cc2)Oc2cc(O[C@@H]3O[C@H](CO)[C@@H](O)[C@H](O)[C@H]3O[C@@H]3OC[C@](O)(CO)[C@H]3O)cc(O)c21	> 20
COc1cc(-c2cc(=O)c3c(O)cc(O[C@@H]4O[C@H](CO)[C@@H](O)[C@H](O)[C@H]4O)cc3o2)ccc1O	> 20
O=c1cc(-c2ccc(O)cc2)oc2cc(O)cc(O)c12 [APIGENIN]	6.7
O=c1cc(-c2ccc(O)cc2)oc2cc(O[C@@H]3O[C@H](CO)[C@@H](O)[C@H](O)[C@H]3O)cc(O)c12 [APIGETRIN]	> 20
O=c1cc(-c2ccc(O)cc2)oc2cc(O[C@@H]3O[C@H](CO)[C@@H](O)[C@H](O)[C@H]3O[C@@H]3OC[C@](O)(CO)[C@H]3O)cc(O)c12 [APIIN]	> 20
COc1cc(-c2cc(=O)c3c(O)cc(O)cc3o2)ccc1O [CHRYSOERIOL]	14.2
COc1cc(/C=C/C(=O)CC(=O)/C=C/c2ccc(O)c(OC)c2)ccc1O [CURCUMIN]	8.3
O=c1cc(-c2ccc(O)c(O)c2)oc2cc(O[C@@H]3O[C@H](CO)[C@@H](O)[C@H](O)[C@H]3O)cc(O)c12 [GALUTEOLIN]	> 20
O=c1cc(-c2ccc(O)c(O)c2)oc2cc(O)cc(O)c12 [LUTEOLIN]	7.5
O=c1c(O)c(-c2ccc(O)c(O)c2)oc2cc(O)cc(O)c12 [QUERCETIN]	11.4
